Results published in ChEMBL document CHEMBL1781999, “Lead optimization of aryl and aralkyl amine-based triazolopyrimidine inhibitors of Plasmodium falciparum dihydroorotate dehydrogenase with antimalarial activity in mice” (J Med Chem, 2011).
≈ marks a conversion by molar mass, not a printed value. Calls of active or inactive are those of the source. The calls are words filed in the database; no cut-off is given here.

Legend:
Rattus norvegicus [1] = species on record: Rattus norvegicus; assay: Toxicity in Sprague-Dawley rat assessed as adverse effects; conditions: in vivo
Mus musculus [2] = assay: Toxicity in Plasmodium berghei ANKA NK65 infected Swiss Webster mouse assessed as adverse effect at 3 to 100 mg/kg, po qd for 4 days; assay type: organism-based; set-up: dose 3-100 mg/kg, route oral; conditions: in vivo, 96 h
Summary of the method: (§1)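 Female Swiss Webster mice, 8-10 weeks old (20-22 g), infected intraperitoneally with 2 × 10^7 P. berghei NK65 ANKA-infected erythrocytes. Oral doses in CMC vehicle (200 μL), first given 3 h post-infection, then at 24, 48 and 72 h. Parasitemia followed daily from 24 h by light microscopy at 1000× oil immersion, counting ≥10 fields of >100 erythrocytes. Mice losing ≥20% body weight were euthanized.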

[3] = target: Dihydroorotate dehydrogenase (quinone), mitochondrial (Homo sapiens, UniProt Q02127); assay: Inhibition of His6-tagged recombinant human dihydroorotate dehydrogenase expressed in Escherichia coli using L-dihydroorotate as substrate after 5 to 10 mins by DCIP dye-based assay
Chain of Dihydroorotate dehydrogenase (quinone), mitochondrial (Q02127 whole entry): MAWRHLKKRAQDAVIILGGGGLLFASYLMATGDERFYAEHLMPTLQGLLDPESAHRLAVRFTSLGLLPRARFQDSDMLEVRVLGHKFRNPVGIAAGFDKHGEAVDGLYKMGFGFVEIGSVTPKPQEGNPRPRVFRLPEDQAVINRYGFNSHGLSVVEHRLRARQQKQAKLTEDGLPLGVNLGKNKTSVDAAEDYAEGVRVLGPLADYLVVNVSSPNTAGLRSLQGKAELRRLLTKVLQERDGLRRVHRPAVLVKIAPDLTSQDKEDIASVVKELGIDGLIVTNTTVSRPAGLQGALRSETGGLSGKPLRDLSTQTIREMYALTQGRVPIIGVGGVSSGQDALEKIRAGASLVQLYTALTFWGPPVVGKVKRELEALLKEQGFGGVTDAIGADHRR

[4] = Aqueous solubility of the compound in phosphate buffer at pH 6.5; assay type: physicochemical; conditions: phosphate buffer, read-out: solubility
Summary of the method: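 Non-equilibrium solubility. Concentrated DMSO stocks were diluted into pH 6.5 phosphate buffer (final DMSO 1% v/v) and precipitation was monitored by nephelometry. Solubility is given as the concentration range just before a turbidity signal rose above background.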

[5] = Inhibition of His6-tagged recombinant Plasmodium berghei dihydroorotate dehydrogenase expressed in Escherichia coli using L-dihydroorotate as substrate after 10 to 15 mins by DCIP dye-based assay; conditions: in the assay text read “5 to 10 mins” for “10 to 15 mins”
Summary of the method: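 Truncated soluble enzyme lacking the N-terminal membrane domain. Final concentrations: 0.2 mM L-dihydroorotate, 0.02 mM CoQD, 0.12 mM DCIP. Reaction started with 10 nM enzyme and read at 600 nm for 5–10 min at 20 °C. Inhibitor 0.01–100 μM in 3-fold steps, in triplicate. IC50 from a three-parameter fit of vi/vo from initial rates.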

Plasmodium berghei ANKA [6] = assay: Antimalarial activity against Plasmodium berghei ANKA NK65 infected in Swiss Webster mouse assessed as complete cure of animal at 100 mg/kg, po qd measured on day 7 by light microscopic analysis; assay type: functional, organism-based; set-up: dose 100 mg/kg
Summary of the method: as §1

[7] = Partition coefficient, log D of the compound at pH 7.4 by UV-HPLC analysis; conditions: octanol/water
Plasmodium berghei ANKA [8] = assay: Antimalarial activity against Plasmodium berghei ANKA NK65 infected in Swiss Webster mouse assessed as complete cure of animal at 50 mg/kg, po bid measured on day 7 by light microscopic analysis; assay type: functional, organism-based; set-up: dose 50 mg/kg
Mus musculus [9] = assay: Toxicity in Plasmodium berghei ANKA NK65 infected Swiss Webster mouse assessed as adverse effect at 50 mg/kg, po bid for 4 days; assay type: organism-based; set-up: dose 50 mg/kg, route oral; conditions: in vivo, 96 h
[10] = Plasma protein binding in human by albumin chromatographic method; assay type: ADME, cell-free; conditions: read-out: PPB (converted)
Mus musculus [11] = assay: Toxicity in Swiss mouse assessed as adverse effect at 20 mg/kg, po measured after 24 hrs; assay type: organism-based; set-up: dose 20 mg/kg, route oral; conditions: in vivo
[12] = target: T1, Dihydroorotate dehydrogenase (Plasmodium falciparum, UniProt Q54A96); assay: Inhibition of His6-tagged recombinant Plasmodium falciparum dihydroorotate dehydrogenase expressed in Escherichia coli using L-dihydroorotate as substrate after 5 to 10 mins by DCIP dye-based assay
T1 sequence (Q54A96 whole entry): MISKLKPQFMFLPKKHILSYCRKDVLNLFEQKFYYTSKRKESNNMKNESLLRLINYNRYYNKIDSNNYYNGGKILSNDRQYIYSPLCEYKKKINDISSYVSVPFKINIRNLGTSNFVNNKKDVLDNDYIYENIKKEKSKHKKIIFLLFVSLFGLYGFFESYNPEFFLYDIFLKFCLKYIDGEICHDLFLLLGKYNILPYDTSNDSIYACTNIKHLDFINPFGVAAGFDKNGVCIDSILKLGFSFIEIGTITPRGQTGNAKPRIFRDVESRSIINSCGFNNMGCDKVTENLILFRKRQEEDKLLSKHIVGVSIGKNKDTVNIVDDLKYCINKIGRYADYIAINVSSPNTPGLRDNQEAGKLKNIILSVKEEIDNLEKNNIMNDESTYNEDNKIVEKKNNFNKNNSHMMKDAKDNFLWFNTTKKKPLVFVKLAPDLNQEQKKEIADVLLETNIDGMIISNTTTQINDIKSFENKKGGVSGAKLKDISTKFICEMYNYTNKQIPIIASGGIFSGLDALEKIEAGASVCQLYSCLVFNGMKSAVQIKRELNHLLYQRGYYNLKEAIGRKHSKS

Mus musculus [13] = assay: Time duration above 1 uM plasma concentration in Swiss mouse at 20 mg/kg, po; assay type: ADME, organism-based; set-up: dose 20 mg/kg, route oral; conditions: in vivo
Summary of the method: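 Non-fasted male Swiss outbred mice given a single gavage dose in suspension (0.5% Na-CMC, 0.5% benzyl alcohol, 0.4% Tween 80). One mouse per time point; blood taken by cardiac puncture under isoflurane into stabilizer over 24 h. Plasma measured by LC-MS; time above 1 μM read directly from the concentration-time profile.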

Plasmodium falciparum [14] = assay: Antimalarial activity against Plasmodium falciparum 3D7 infected in human A positive erythrocytes by [3H]hypoxanthine uptake assay in presence of serum in medium; assay type: functional, organism-based
Summary of the method: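 Growth read by [3H]-hypoxanthine uptake. Each concentration run in quadruplicate and fitted to a four-parameter variable-slope log[I]-response model for 50% growth inhibition.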

Plasmodium falciparum [15] = assay: Antimalarial activity against Plasmodium falciparum 3D7 infected in human A positive erythrocytes by [3H]hypoxanthine uptake assay in presence of serum in medium albumax; assay type: functional, organism-based
Rattus norvegicus [16] = assay: Toxicity in Sprague-Dawley rat assessed as adverse effects at 20 mg/kg, po; assay type: organism-based; set-up: dose 20 mg/kg, route oral; conditions: in vivo
Summary of the method: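 Male Sprague Dawley rats, fasted overnight, given compound as a 10 min IV jugular infusion (solution) or by oral gavage (suspension), n=2 per group. Monitored through 24 h of cannula blood sampling.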

Liver = assay: Intrinsic clearance in mouse liver microsome assessed per mg of protein at 1 uM after 60 mins by LC-MS analysis; assay type: ADME; conditions: microsomes, 1 h
Summary of the method: (§2)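 Microsomal stability. Compound at 1 μM with liver microsomes (0.4 mg/mL protein) in 0.1 M phosphate pH 7.4 at 37 °C. Started with an NADPH-regenerating system plus MgCl2; controls lacked NADPH. Quenched with cold acetonitrile at time points up to 60 min. Parent loss measured by LC-MS and fitted to exponential decay to give CLint.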

Liver microsomes = assay: Intrinsic clearance in human liver microsome assessed per mg of protein at 1 uM after 60 mins by LC-MS analysis; assay type: ADME; conditions: microsomes, 1 h, 1 µM
Summary of the method: as §2

[17] = Plasma protein binding in rat by ultracentrifugation analysis; assay type: ADME, cell-free; conditions: read-out: PPB (converted)
Summary of the method: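 Rat plasma spiked at 200 and 2000 ng/mL, then ultracentrifuged at 223,000 × g for 4.2 h at 37 °C. Free drug in the supernatant plasma water was compared with total drug in non-centrifuged plasma kept at 37 °C for the same time, giving fraction bound.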

Mus musculus [18] = assay: Cmax in Swiss mouse at 20 mg/kg, po measured after 24 hrs by LC-MS analysis; assay type: ADME, organism-based; set-up: dose 20 mg/kg, route oral; conditions: in vivo
Summary of the method: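 Non-fasted male Swiss outbred mice given a single oral gavage dose in 0.5% w/v sodium carboxymethylcellulose, 0.5% v/v benzyl alcohol, 0.4% v/v Tween 80. One mouse per time point, cardiac blood under isoflurane, sampling to 24 h. Plasma stabilized, acetonitrile-precipitated, quantified by LC-MS against blank-plasma standards; Cmax read from concentration-time profile.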

Structure (SMILES) | Activity (Rattus norvegicus [1]) | Activity (Mus musculus [2]) | IC50 [3] [nM] | solubility [4] [µM] | IC50 [5] [nM] | Activity (Plasmodium berghei ANKA [6]) | logD [7] | Activity (Plasmodium berghei ANKA [8]) | Activity (Mus musculus [9]) | fraction unbound [10] | Activity (Mus musculus [11]) | IC50 [12] [nM] | Time (Mus musculus [13]) [h] | EC50 (Plasmodium falciparum [14]) [nM] | EC50 (Plasmodium falciparum [15]) [nM] | Activity (Rattus norvegicus [16]) | CL (Liver) [µL/min/mg] | CL (Liver microsomes) [µL/min/mg] | fraction unbound [17] | Cmax (Mus musculus [18]) [µM]
Cc1cc(Nc2cc(F)c(C(F)(F)F)c(F)c2)n2ncnc2n1 | Non-toxic | Non-toxic | > 30000 | 9 (≈ 2.96 µg/mL) | 280 | inactive | 2.9 | inactive | Non-toxic | 0.034 | Non-toxic | 190 | 19 | 1100 | 220 | Non-toxic | < 6 | < 5 | 0.027 | 33
Cc1cc(Nc2ccc(S(F)(F)(F)(F)F)cc2)n2ncnc2n1 | Non-toxic | Non-toxic | > 100000 | 71 (≈ 24.9 µg/mL) | 280 | inactive | 3 | inactive | Non-toxic | 0.046 | Non-toxic | 130 | 18 | 1300 | 180 | Non-toxic | < 6 | < 5 | 0.048 | 12
